Measurements: ChEMBL document CHEMBL1150340, “Synthesis of 5'-functionalized nucleosides: S-Adenosylhomocysteine analogues with the carbon-5' and sulfur atoms replaced by a vinyl or halovinyl unit” (Bioorg Med Chem, 2008)

What was measured:
[1] = biological target: Adenosylhomocysteinase (Homo sapiens) (UniProt P23526); test: Inhibition of human S-adenosyl-L-homocysteine hydrolase at 281 uM after 0.5 hrs
Summary of the method: (§1)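 Human AdoHcy hydrolase (204 nM) was preincubated with inhibitor in buffer A (50 mM, pH 7.2, 1 mM EDTA) at 22 °C, for 0.5 h or 4 h. Residual activity was then read in the synthetic direction: an aliquot was diluted into buffer A with 0.5 mM Ado and 0.5 mM Hcy, held 12 min at 37 °C, and stopped with HClO₄. Duplicates were averaged.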

[2] = biological target: Adenosylhomocysteinase (Homo sapiens) (UniProt P23526); test: Inhibition of human S-adenosyl-L-homocysteine hydrolase at 281 uM after 4 hrs; summary of the method: as §1
[3] = biological target: Adenosylhomocysteinase (Homo sapiens) (UniProt P23526); test: Inhibition of human S-adenosyl-L-homocysteine hydrolase after 20 mins

Adenosylhomocysteinase (Homo sapiens), sequence (P23526 2-432 limits assumed): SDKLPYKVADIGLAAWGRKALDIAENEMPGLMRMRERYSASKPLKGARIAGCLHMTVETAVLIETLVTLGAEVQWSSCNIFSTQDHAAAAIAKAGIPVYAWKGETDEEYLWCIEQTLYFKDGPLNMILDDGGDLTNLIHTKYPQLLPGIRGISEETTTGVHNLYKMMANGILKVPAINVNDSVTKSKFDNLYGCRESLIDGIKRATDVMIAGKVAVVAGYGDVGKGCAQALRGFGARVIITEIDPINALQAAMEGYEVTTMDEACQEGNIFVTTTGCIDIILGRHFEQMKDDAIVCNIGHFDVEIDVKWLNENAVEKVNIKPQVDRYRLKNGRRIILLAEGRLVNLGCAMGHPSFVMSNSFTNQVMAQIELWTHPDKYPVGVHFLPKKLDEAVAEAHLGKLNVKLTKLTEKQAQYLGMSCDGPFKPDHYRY

## Nc1ncnc2c1ncn2[C@@H]1O[C@H](/C=C(/F)CCCC(=O)O)[C@@H](O)[C@H]1O
[1]
  inhibition: 15.2%
[2]
  inhibition: 35.2%

## CCOC(=O)CCC/C=C/[C@H]1O[C@@H](n2cnc3c(N)ncnc32)[C@H](O)[C@@H]1O
[1]
  inhibition: 81%

## Nc1ncnc2c1ncn2[C@@H]1O[C@H](/C=C/CCCC(=O)O)[C@@H](O)[C@H]1O
[1]
  inhibition: 28.5%
[2]
  inhibition: 92.4%

## CCOC(=O)CCC/C(F)=C\[C@H]1O[C@@H](n2cnc3c(N)ncnc32)[C@H](O)[C@@H]1O
[1]
  inhibition: 14.1%

## CCOC(=O)/C=C/C=C\[C@H]1O[C@@H](n2cnc3c(N)ncnc32)[C@H](O)[C@@H]1O
[3]
  inhibition: 98.2%

## CCOC(=O)/C=C/C=C/[C@H]1O[C@@H](n2cnc3c(N)ncnc32)[C@H](O)[C@@H]1O
[3]
  inhibition: 96.4%

## COC(=O)CC/C=C\[C@H]1O[C@@H](n2cnc3c(N)ncnc32)[C@H](O)[C@@H]1O
[1]
  inhibition: 68.1%

## Nc1ncnc2c1ncn2[C@@H]1O[C@H](/C=C\CCC(=O)O)[C@@H](O)[C@H]1O
[1]
  inhibition: 50.5%
[2]
  inhibition: 95.5%
